The target in assay [1] is T1, Protein cereblon/Cyclin-dependent kinase 2/Cyclin-dependent kinase 9 (Homo sapiens, UniProt P24941+P50750+Q96SW2). Nature of the assay: Protac activity at CRBN/CDK2/CDK9 in AR-negative human PC3 cells assessed as induction of CDK2 protein degradation at 500 nM after 4 hrs by Western blot analysis. As to conditions: PC-3. The format is cell-based. Summed up: (§1)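 PC-3 cells treated with 500 nM degrader for varying times. Lysates blotted for CDK2, CDK4, CDK6, CDK9, c-Myc and Mcl-1, each at 1/1000 primary antibody, with β-tubulin reference and chemiluminescent detection.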
In general terms: A western blot detects proteins with antibodies after separation by electrophoresis.

Assay [2] has as its target Protein cereblon/Cyclin-dependent kinase 4 (Homo sapiens) (UniProt P11802+Q96SW2). As to the kind of experiment: Protac activity at CRBN/CDK4 in AR-negative human PC3 cells assessed as induction of CDK4 protein degradation at 500 nM after 24 hrs by Western blot analysis. The format is cell-based. As to conditions: PC-3. The method, boiled down: as §1
For assay [3], the target named is T1, Protein cereblon/Cyclin-dependent kinase 2/Cyclin-dependent kinase 9. Nature of the assay: Protac activity at CRBN/CDK2/CDK9 in human HCT116 cells assessed as CDK9 degradation at 0.25 to 10 uM after 12 hrs by Westernblot analysis. The conditions noted are these: HCT-116. The format is cell-based. Summed up: (§2)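 22Rv1, HCT-116 (RPMI 1640, 10% FBS) and MCF-7 cells treated with degrader at indicated concentrations for 12 h. CDK2 and CDK9 blotted with β-tubulin loading control.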

Assay [4] shares this target. Nature of the assay: Protac activity at CRBN/CDK2/CDK9 in AR-negative human PC3 cells assessed as CDK2 degradation at 250 nM preincubated with pomalidomide for 2 hrs and measured after 8 hrs by Western blot analysis. The format is cell-based. The conditions noted are these: PC-3. Summed up: (§3)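 PC-3 cells pretreated 2 h with 5 µM DMSO, FN-1501, pomalidomide or MG-132, then exposed to degrader at 250 nM for 8 h. Lysates probed for CDK2 and CDK9, β-tubulin as loading control. 50 µg protein per lane, 10% SDS-PAGE, chemiluminescent detection.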

For assay [5] the target is unchanged. As to the kind of experiment: Protac activity at CRBN/CDK2/CDK9 in AR-negative human PC3 cells assessed as CDK9 degradation at 250 nM preincubated with FN-1501 for 2 hrs and measured after 8 hrs by Western blot analysis. The format is cell-based. The conditions noted are these: PC-3. Summed up:
as §3

Assay [6] concerns PC-3. As to the kind of experiment: Induction of cell cycle arrest in human PC3 cells assessed as accumulation at G2/M phase at 250 nM after 48 hrs by propidium iodide staining based flow cytometry (reference value: 22.24%). The format is functional.
In assay [7] the test system is PC-3. As to the kind of experiment: Induction of cell cycle arrest in human PC3 cells assessed as accumulation at G0/G1 phase at 1 uM after 48 hrs by propidium iodide staining based flow cytometry (reference value: 59.80%). The format is functional. Background: A flow cytometer gives signals particle by particle.
Assay [8] concerns PC-3. Nature of the assay: Induction of cell cycle arrest in human PC3 cells assessed as accumulation at G0/G1 phase at 3 uM after 48 hrs by propidium iodide staining based flow cytometry (reference value: 59.80%). The format is functional.
The target in assay [9] is T1, Protein cereblon/Cyclin-dependent kinase 2/Cyclin-dependent kinase 9. As to the kind of experiment: Protac activity at CRBN/CDK2/CDK9 in AR-negative human PC3 cells assessed as CDK9 degradation at 250 nM preincubated with proteasome inhibitor MG132 for 2 hrs and measured after 8 hrs by Western blot analysis. The format is cell-based. The conditions noted are these: PC-3. The method, boiled down: as §3

For assay [10] the target is unchanged. Nature of the assay: Protac activity at CRBN/CDK2/CDK9 in AR-negative human PC3 cells assessed as CDK2 degradation at 250 nM preincubated with FN-1501 for 2 hrs and measured after 8 hrs by Western blot analysis. The format is cell-based. The conditions noted are these: PC-3. The method, boiled down:
as §3

The target of the next assay is CDK2/Cyclin A2 (Homo sapiens, UniProt P24941). As to the kind of experiment: Inhibition of tracer K10 binding to NanoLuc-CDK2/Cyclin A (unknown origin) expressed in human HEK293 cells after 1 hr in presence of ATP by NanoBRET assay. The format is cell-based. The method, boiled down: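 Cell-based target engagement run by a contract lab. HEK293 cells pretreated with NanoBRET Tracer K-10, then exposed to compound for 1 h with 10 µM ATP, and BRET signal read. 10-point, 3-fold dilutions from 1 µM. Staurosporine reference used 4-fold dilutions from 20 µM. IC50 from sigmoidal dose-response fit.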
On the technique in general: Bioluminescence resonance energy transfer reports proximity on the nanometre scale.

The target in assay [11] is Protein cereblon/Cyclin-dependent kinase 2 (Homo sapiens) (UniProt P24941+Q96SW2). Nature of the assay: Protac activity at CRBN/CDK2 in AR-negative human PC3 cells assessed as induction of CDK2 protein degradation at 50 nM after 12 hrs by Western blot analysis. The format is cell-based. As to conditions: PC-3. The method, boiled down:
(§4)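 PC-3 cells (5 × 10^5 per well) treated 12 h at single concentrations (50 nM, 500 nM, 1, 5 or 30 µM). RIPA lysates (50 µg) run on 10% SDS-PAGE and immunoblotted for CDK2, CDK5, CDK9 with β-tubulin loading control, then detected by chemiluminescence. Band intensities quantified densitometrically.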

Assay [12] has as its system PC-3. Nature of the assay: Induction of cell cycle arrest in human PC3 cells assessed as accumulation at S phase at 3 uM after 48 hrs by propidium iodide staining based flow cytometry (reference value: 17.96%). The format is functional.
In assay [13] the test system is PC-3. As to the kind of experiment: Induction of cell cycle arrest in human PC3 cells assessed as accumulation at S phase at 250 nM after 48 hrs by propidium iodide staining based flow cytometry (reference value: 17.96%). The format is functional.
In assay [14] the target is T1, Protein cereblon/Cyclin-dependent kinase 2/Cyclin-dependent kinase 9. Nature of the assay: Protac activity at CRBN/CDK2/CDK9 in AR-negative human PC3 cells assessed as induction of CDK9 protein degradation at 1 uM after 12 hrs by Western blot analysis. The format is cell-based. The conditions noted are these: PC-3. Summed up: as §4
Assay [15] concerns the target Protein cereblon/Cyclin-dependent kinase 6 (Homo sapiens) (UniProt Q00534+Q96SW2). As to the kind of experiment: Protac activity at CRBN/CDK6 in AR-negative human PC3 cells assessed as induction of CDK4 protein degradation at 500 nM after 24 hrs by Western blot analysis. The format is cell-based. As to conditions: PC-3. The method, boiled down:
as §1

Assay [16] addresses T1, Protein cereblon/Cyclin-dependent kinase 2/Cyclin-dependent kinase 9. Nature of the assay: Protac activity at CRBN/CDK2/CDK9 in human 22Rv1 cells assessed as CDK9 degradation at 0.25 to 10 uM after 12 hrs by Westernblot analysis. The format is cell-based. The conditions noted are these: CWR22R. The method, boiled down:
as §2

For assay [17] the target is unchanged. Nature of the assay: Protac activity at CRBN/CDK2/CDK9 in human 22Rv1 cells assessed as CDK2 degradation at 0.25 to 10 uM after 12 hrs by Westernblot analysis. The format is cell-based. As to conditions: CWR22R. The method, boiled down: as §2

Activity calls are given as the source filed them. No cut-off for these calls is given here.

Among the data in ChEMBL document CHEMBL4602651, “Development of selective mono or dual PROTAC degrader probe of CDK isoforms” (Eur J Med Chem, 2020) are Activity and IC50 values, retold here.

Sequence of Protein cereblon/Cyclin-dependent kinase 6 (Homo sapiens) (Q00534 whole entry, looked up): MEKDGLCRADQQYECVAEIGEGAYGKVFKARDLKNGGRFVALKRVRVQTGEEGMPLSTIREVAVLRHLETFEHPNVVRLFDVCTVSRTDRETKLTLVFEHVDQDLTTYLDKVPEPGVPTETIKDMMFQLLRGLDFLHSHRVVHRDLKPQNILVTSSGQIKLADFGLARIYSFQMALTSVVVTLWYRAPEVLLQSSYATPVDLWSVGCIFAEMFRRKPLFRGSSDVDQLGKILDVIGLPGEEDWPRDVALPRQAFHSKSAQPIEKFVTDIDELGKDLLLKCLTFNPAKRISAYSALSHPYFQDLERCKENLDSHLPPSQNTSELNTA
Sequence of Protein cereblon/Cyclin-dependent kinase 6 (Homo sapiens) (Q96SW2 whole entry, looked up): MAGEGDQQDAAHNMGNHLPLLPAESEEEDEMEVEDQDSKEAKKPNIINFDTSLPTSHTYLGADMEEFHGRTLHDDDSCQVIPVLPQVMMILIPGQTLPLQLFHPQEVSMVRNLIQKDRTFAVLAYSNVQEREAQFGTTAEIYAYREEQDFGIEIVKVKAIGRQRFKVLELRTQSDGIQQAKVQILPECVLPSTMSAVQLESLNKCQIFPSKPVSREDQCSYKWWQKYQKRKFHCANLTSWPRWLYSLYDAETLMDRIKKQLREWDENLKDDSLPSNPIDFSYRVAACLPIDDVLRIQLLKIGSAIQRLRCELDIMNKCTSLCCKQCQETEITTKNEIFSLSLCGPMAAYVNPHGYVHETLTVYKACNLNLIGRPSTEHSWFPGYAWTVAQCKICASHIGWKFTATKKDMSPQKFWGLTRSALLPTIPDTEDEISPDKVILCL
Sequence of Protein cereblon/Cyclin-dependent kinase 4 (Homo sapiens) (P11802 2-303 limits assumed): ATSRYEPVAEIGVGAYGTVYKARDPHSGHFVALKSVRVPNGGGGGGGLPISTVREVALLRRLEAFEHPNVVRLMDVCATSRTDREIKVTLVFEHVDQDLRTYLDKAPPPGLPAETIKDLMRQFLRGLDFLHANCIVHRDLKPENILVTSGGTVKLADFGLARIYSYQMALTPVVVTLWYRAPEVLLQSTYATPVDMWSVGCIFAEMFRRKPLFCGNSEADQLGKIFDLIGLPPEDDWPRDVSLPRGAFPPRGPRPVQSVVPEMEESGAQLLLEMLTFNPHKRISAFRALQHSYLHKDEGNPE
Sequence of Protein cereblon/Cyclin-dependent kinase 4 (Homo sapiens) (Q96SW2 whole entry partner): as the sequence (Q96SW2 whole entry, looked up) above

With `O=C(CCC(=O)N1CCN(Cc2ccc(NC(=O)c3n[nH]cc3Nc3ncnc4[nH]ccc34)cc2)CC1)NCCNc1cccc2c1C(=O)N(C1CCC(=O)NC1=O)C2=O` (stereo not drawn), the outcome in [1], in assay [3], in [11], in assay [14], in assay [16] and in [17] was Active. Moreover, the outcome in assay [2], in assay [4], in assay [5], in [9], in [10] and in [15] was inactive. Moreover, the Activity in the assay on PC-3 [6] is given as 22.13%; in the assay on PC-3 [7] it was 53.95%; in the assay on PC-3 [8], 52.76%; with PC-3 [12], 11.24%; in the assay on PC-3 [13], 27.72%. The IC50 (commonly the concentration at which inhibition is half-maximal) at CDK2/Cyclin A2 was 7.42 nM.
